test system: Poliovirus 1; experiment: Antiviral activity against Poliovirus type 1 Sabin strain infected in african green monkey Vero 76 cells assessed as reduction in plaque number after 2 days by plaque reduction assay; assay type: functional, organism-based; details: Enterovirus C, 48 h

| SMILES | EC50 |
| --- | --- |
| Nc1ccc(Cc2nc3cc(C(F)(F)F)ccc3[nH]2)cc1 | > 100 µM |
| COCCn1c(Cc2ccc(Cl)c(Cl)c2)nc2cc(C(F)(F)F)ccc21 | > 100 µM |
| c1ccc2[nH]c(SC[C@@H]3CCCN4CCCC[C@H]34)nc2c1 | > 100 µM |
| Cc1nc2cc(C(F)(F)F)ccc2n1C[C@@H]1CCCN2CCCC[C@H]12 | > 100 µM |

test system: Yellow fever virus; experiment: Antiviral activity against Yellow fever virus infected in BHK21 cells assessed as inhibition of virus-induced cytopathogenicity after 3 to 4 days by MTT assay; assay type: functional, organism-based; details: BHK-21

| SMILES | EC50 |
| --- | --- |
| Nc1ccc(Cc2nc3cc(C(F)(F)F)ccc3[nH]2)cc1 | > 100 µM |
| COCCn1c(Cc2ccc(Cl)c(Cl)c2)nc2cc(C(F)(F)F)ccc21 | > 100 µM |
| c1ccc2[nH]c(SC[C@@H]3CCCN4CCCC[C@H]34)nc2c1 | > 100 µM |
| Cc1nc2cc(C(F)(F)F)ccc2n1C[C@@H]1CCCN2CCCC[C@H]12 | 27 µM |

test system: Human immunodeficiency virus 1; experiment: Antiviral activity against HIV1 infected in human MT4 cells assessed as inhibition of virus-induced cytopathogenicity after 4 days by MTT assay; assay type: functional, organism-based; details: Human immunodeficiency virus 1, MT4, 96 h
Procedure, shortened: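 MT-4 cells (1 × 10^4/well in RPMI) were infected acutely with HIV-1 IIIB, 100 CCID50 (m.o.i. 0.01), with serial dilutions from 100 µM, 1:5. After 4 days at 37 °C, protection from virus-induced cytopathogenicity was read by MTT. EC50 came from linear regression against untreated controls.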

| SMILES | EC50 |
| --- | --- |
| Nc1ccc(Cc2nc3cc(C(F)(F)F)ccc3[nH]2)cc1 | > 100 µM |
| COCCn1c(Cc2ccc(Cl)c(Cl)c2)nc2cc(C(F)(F)F)ccc21 | > 100 µM |
| c1ccc2[nH]c(SC[C@@H]3CCCN4CCCC[C@H]34)nc2c1 | > 100 µM |
| Cc1nc2cc(C(F)(F)F)ccc2n1C[C@@H]1CCCN2CCCC[C@H]12 | > 100 µM |

test system: not listed separately; experiment: Selectivity index, ratio of CC50 for african green monkey Vero 76 cells to EC50 for Coxsackievirus B5; assay type: toxicity, cell-based; details: read-out: Ratio CC50/EC50
Procedure, shortened: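 Mock-infected Vero-76 cells were tested in parallel on the same 24-well plates as the plaque assays (seeding 4 × 10^5 cells/mL, D-MEM with FBS), with serial compound dilutions at 37 °C, 5% CO2. Viability was read after 48–96 h by crystal violet staining. CC50 by linear regression; selectivity index = Vero-76 CC50/EC50 for CVB-5 or RSV.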

| SMILES | selectivity ratio |
| --- | --- |
| Nc1ccc(Cc2nc3cc(C(F)(F)F)ccc3[nH]2)cc1 | > 9.09 |
| COCCn1c(Cc2ccc(Cl)c(Cl)c2)nc2cc(C(F)(F)F)ccc21 | > 8.33 |
| c1ccc2[nH]c(SC[C@@H]3CCCN4CCCC[C@H]34)nc2c1 | > 2.08 |
| Cc1nc2cc(C(F)(F)F)ccc2n1C[C@@H]1CCCN2CCCC[C@H]12 | > 2.13 |

test system: Coxsackievirus B5; experiment: Antiviral activity against Coxsackievirus B5 infected in african green monkey Vero 76 cells assessed as reduction in plaque number after 3 days by plaque reduction assay; assay type: functional, organism-based; details: Enterovirus B, 72 h

| SMILES | EC50 |
| --- | --- |
| Nc1ccc(Cc2nc3cc(C(F)(F)F)ccc3[nH]2)cc1 | 11 µM |
| COCCn1c(Cc2ccc(Cl)c(Cl)c2)nc2cc(C(F)(F)F)ccc21 | 12 µM |
| c1ccc2[nH]c(SC[C@@H]3CCCN4CCCC[C@H]34)nc2c1 | 48 µM |
| Cc1nc2cc(C(F)(F)F)ccc2n1C[C@@H]1CCCN2CCCC[C@H]12 | 47 µM |

test system: Bovine viral diarrhea virus 1; experiment: Antiviral activity against Bovine viral diarrhea virus infected in MDBK cells assessed as inhibition of virus-induced cytopathogenicity after 3 to 4 days by MTT assay; assay type: functional, organism-based; details: Bovine viral diarrhea virus isolates and strains

| SMILES | EC50 |
| --- | --- |
| Nc1ccc(Cc2nc3cc(C(F)(F)F)ccc3[nH]2)cc1 | > 100 µM |
| COCCn1c(Cc2ccc(Cl)c(Cl)c2)nc2cc(C(F)(F)F)ccc21 | > 100 µM |
| c1ccc2[nH]c(SC[C@@H]3CCCN4CCCC[C@H]34)nc2c1 | > 100 µM |
| Cc1nc2cc(C(F)(F)F)ccc2n1C[C@@H]1CCCN2CCCC[C@H]12 | > 100 µM |

test system: not listed separately; experiment: Cytotoxicity against mock-infected MDBK cells after 48 to 96 hrs by MTT assay; assay type: cell-based, Bos taurus; details: cattle
Procedure, shortened: (§1)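 Mock-infected MDBK (6 × 10^5 cells/mL; MEM-E, 10% horse serum, 1 mM pyruvate) or BHK (1 × 10^6 cells/mL; MEM-E, 10% FBS) cells were incubated at 37 °C, 5% CO2 with serial dilutions from 100 µM, 1:5. Viability by MTT after 48–96 h. CC50 from linear regression against untreated controls.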

| SMILES | CC50 |
| --- | --- |
| Nc1ccc(Cc2nc3cc(C(F)(F)F)ccc3[nH]2)cc1 | > 100 µM |
| COCCn1c(Cc2ccc(Cl)c(Cl)c2)nc2cc(C(F)(F)F)ccc21 | > 100 µM |
| c1ccc2[nH]c(SC[C@@H]3CCCN4CCCC[C@H]34)nc2c1 | > 100 µM |
| Cc1nc2cc(C(F)(F)F)ccc2n1C[C@@H]1CCCN2CCCC[C@H]12 | > 100 µM |

test system: Vaccinia virus; experiment: Antiviral activity against Vaccinia Virus infected in african green monkey Vero 76 cells assessed as reduction in plaque number after 3 days by plaque reduction assay; assay type: functional, organism-based; details: Orthopoxvirus vaccinia, 72 h

| SMILES | EC50 |
| --- | --- |
| Nc1ccc(Cc2nc3cc(C(F)(F)F)ccc3[nH]2)cc1 | > 100 µM |
| COCCn1c(Cc2ccc(Cl)c(Cl)c2)nc2cc(C(F)(F)F)ccc21 | > 100 µM |
| c1ccc2[nH]c(SC[C@@H]3CCCN4CCCC[C@H]34)nc2c1 | > 100 µM |
| Cc1nc2cc(C(F)(F)F)ccc2n1C[C@@H]1CCCN2CCCC[C@H]12 | 23 µM |

test system: Reovirus sp.; experiment: Antiviral activity against Reovirus type-1 infected in BHK21 cells assessed as inhibition of virus-induced cytopathogenicity after 3 to 4 days by MTT assay; assay type: functional, organism-based; details: BHK-21

| SMILES | EC50 |
| --- | --- |
| Nc1ccc(Cc2nc3cc(C(F)(F)F)ccc3[nH]2)cc1 | > 100 µM |
| COCCn1c(Cc2ccc(Cl)c(Cl)c2)nc2cc(C(F)(F)F)ccc21 | > 100 µM |
| c1ccc2[nH]c(SC[C@@H]3CCCN4CCCC[C@H]34)nc2c1 | > 100 µM |
| Cc1nc2cc(C(F)(F)F)ccc2n1C[C@@H]1CCCN2CCCC[C@H]12 | > 100 µM |

test system: Human alphaherpesvirus 1; experiment: Antiviral activity against HSV1 infected in african green monkey Vero 76 cells assessed as reduction in plaque number after 3 days by plaque reduction assay; assay type: functional, organism-based; details: Human alphaherpesvirus 1, Vero, 72 h

| SMILES | EC50 |
| --- | --- |
| Nc1ccc(Cc2nc3cc(C(F)(F)F)ccc3[nH]2)cc1 | > 100 µM |
| COCCn1c(Cc2ccc(Cl)c(Cl)c2)nc2cc(C(F)(F)F)ccc21 | > 100 µM |
| c1ccc2[nH]c(SC[C@@H]3CCCN4CCCC[C@H]34)nc2c1 | > 100 µM |
| Cc1nc2cc(C(F)(F)F)ccc2n1C[C@@H]1CCCN2CCCC[C@H]12 | > 100 µM |

test system: not listed separately; experiment: Cytotoxicity against mock-infected african green monkey Vero 76 cells after 48 to 96 hrs by MTT assay; assay type: cell-based; details: chlorocebus sabaeus, mock-infected Vero 76 cells

| SMILES | CC50 |
| --- | --- |
| Nc1ccc(Cc2nc3cc(C(F)(F)F)ccc3[nH]2)cc1 | > 100 µM |
| COCCn1c(Cc2ccc(Cl)c(Cl)c2)nc2cc(C(F)(F)F)ccc21 | > 100 µM |
| c1ccc2[nH]c(SC[C@@H]3CCCN4CCCC[C@H]34)nc2c1 | > 100 µM |
| Cc1nc2cc(C(F)(F)F)ccc2n1C[C@@H]1CCCN2CCCC[C@H]12 | > 100 µM |

test system: Vesicular stomatitis virus; experiment: Antiviral activity against Vesicular stomatitis virus infected in african green monkey Vero 76 cells assessed as reduction in plaque number after 2 days by plaque reduction assay; assay type: functional, organism-based; details: 48 h

| SMILES | EC50 |
| --- | --- |
| Nc1ccc(Cc2nc3cc(C(F)(F)F)ccc3[nH]2)cc1 | > 100 µM |
| COCCn1c(Cc2ccc(Cl)c(Cl)c2)nc2cc(C(F)(F)F)ccc21 | > 100 µM |
| c1ccc2[nH]c(SC[C@@H]3CCCN4CCCC[C@H]34)nc2c1 | > 100 µM |
| Cc1nc2cc(C(F)(F)F)ccc2n1C[C@@H]1CCCN2CCCC[C@H]12 | > 100 µM |

test system: not listed separately; experiment: Cytotoxicity against mock-infected human MT4 cells after 96 hrs by MTT assay; assay type: cell-based; details: not given
Procedure, shortened: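 Exponentially growing MT-4 cells were seeded at 1 × 10^5 cells/mL in RPMI-1640 with 10% FBS and held at 37 °C, 5% CO2 with serial compound dilutions. Viability was read by MTT after 96 h. CC50 from linear regression against untreated controls.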

| SMILES | CC50 at 96 h |
| --- | --- |
| Nc1ccc(Cc2nc3cc(C(F)(F)F)ccc3[nH]2)cc1 | > 100 µM |
| COCCn1c(Cc2ccc(Cl)c(Cl)c2)nc2cc(C(F)(F)F)ccc21 | > 100 µM |
| c1ccc2[nH]c(SC[C@@H]3CCCN4CCCC[C@H]34)nc2c1 | > 100 µM |
| Cc1nc2cc(C(F)(F)F)ccc2n1C[C@@H]1CCCN2CCCC[C@H]12 | > 100 µM |

test system: not listed separately; experiment: Cytotoxicity against mock-infected BHK21 cells after 48 to 96 hrs by MTT assay; assay type: functional; details: Mesocricetus auratus, BHK-21; procedure, shortened: as §1

| SMILES | CC50 |
| --- | --- |
| Nc1ccc(Cc2nc3cc(C(F)(F)F)ccc3[nH]2)cc1 | > 100 µM |
| COCCn1c(Cc2ccc(Cl)c(Cl)c2)nc2cc(C(F)(F)F)ccc21 | > 100 µM |
| c1ccc2[nH]c(SC[C@@H]3CCCN4CCCC[C@H]34)nc2c1 | > 100 µM |
| Cc1nc2cc(C(F)(F)F)ccc2n1C[C@@H]1CCCN2CCCC[C@H]12 | > 100 µM |

test system: Respiratory syncytial virus; experiment: Antiviral activity against Respiratory syncytial virus infected in african green monkey Vero 76 cells assessed as reduction in plaque number after 5 days by plaque reduction assay; assay type: functional, organism-based; details: human respiratory syncytial virus, 120 h

| SMILES | EC50 |
| --- | --- |
| Nc1ccc(Cc2nc3cc(C(F)(F)F)ccc3[nH]2)cc1 | > 100 µM |
| COCCn1c(Cc2ccc(Cl)c(Cl)c2)nc2cc(C(F)(F)F)ccc21 | > 100 µM |
| c1ccc2[nH]c(SC[C@@H]3CCCN4CCCC[C@H]34)nc2c1 | > 100 µM |
| Cc1nc2cc(C(F)(F)F)ccc2n1C[C@@H]1CCCN2CCCC[C@H]12 | > 100 µM |
